In publication PMC6916429 (ACS infectious diseases, 2019):
Values joined by “and” are separate entries in the source; they are usually repeats but may differ in a detail not shown here. Identical values can stand only once. Blank lines part the entries; values can stand above or below the molecule they belong to.

Tests used:
[1] = tested on: S. aureus biofilms (UAMS-1); test: Biofilm killing assay; type: cell-based; conditions: 10 times the MIC, 24 hours, compared with the control
Method in brief: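 Overnight stationary UAMS-1 culture diluted 1:20 in BHI broth and grown 24 h at 37 °C in tissue-culture-treated 96-well plates. Wells PBS-washed twice, then exposed to test compound in fresh medium for 24 h. Washed again, biofilms disrupted by sonication in PBS, serially diluted, and spotted on BHI agar overnight at 37 °C for cfu counts. One-way ANOVA with Dunnett's test.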

[2] = biological target: T1, S. aureus ClpP (caseinolytic protease) (S. aureus NCTC 8325), Q2G036; test: crystal structure; conditions: remark: other sources report otherwise
T1 chain: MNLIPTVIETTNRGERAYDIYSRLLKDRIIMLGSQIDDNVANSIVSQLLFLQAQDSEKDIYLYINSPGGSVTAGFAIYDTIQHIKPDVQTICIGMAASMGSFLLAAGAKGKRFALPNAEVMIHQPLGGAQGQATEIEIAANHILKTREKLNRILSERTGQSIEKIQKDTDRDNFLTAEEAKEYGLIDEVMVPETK

[3] = biological target: T1, S. aureus ClpP (caseinolytic protease) …; test: AUC; conditions: remark: other sources report otherwise

Molecule: CO[C@H]1/C=C/O[C@@]2(C)Oc3c(C)c(O)c4c(O)c(c(/C=N/N5CCN(C)CC5)c(O)c4c3C2=O)NC(=O)/C(C)=C\C=C\[C@H](C)[C@H](O)[C@@H](C)[C@@H](O)[C@@H](C)[C@H](OC(C)=O)[C@@H]1C [rifampin]
reduction in growth of mature S. aureus biofilms [1]: limited reduction

stoichiometry N [2]: 14
stoichiometry N [3]: 14 and 7
B1: S. aureus ClpP (caseinolytic protease), Q2G036 1-195 (enzyme)
chain: T1 chain
